Changes are numbered by the printed parent chain.
How the values were obtained:
Conditions in all cases: stereoisomer not certain
[1] = target: T1, OR2W3 (Homo sapiens) (UniProt Q7Z3T1)
T1 sequence (whole entry): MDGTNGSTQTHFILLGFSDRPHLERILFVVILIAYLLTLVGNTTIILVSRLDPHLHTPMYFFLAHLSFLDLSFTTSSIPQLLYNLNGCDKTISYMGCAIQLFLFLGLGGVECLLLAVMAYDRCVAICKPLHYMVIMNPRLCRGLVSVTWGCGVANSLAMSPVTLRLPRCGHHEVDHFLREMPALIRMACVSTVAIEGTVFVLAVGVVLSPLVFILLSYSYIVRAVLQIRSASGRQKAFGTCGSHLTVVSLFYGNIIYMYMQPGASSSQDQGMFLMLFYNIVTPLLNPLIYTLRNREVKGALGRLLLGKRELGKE
Outline: (§1)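 Assay methods differ from source to source, frequently being transient luciferase assays in mammalian cell lines. For each receptor–molecule pair, the label responsive (active) applies when the original authors judged the measured signal statistically different from baseline, and non-responsive (inactive) applies otherwise.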

[2] = target: T2, OR2W5P (Homo sapiens) (UniProt A6NFC9)
T2 sequence (whole entry): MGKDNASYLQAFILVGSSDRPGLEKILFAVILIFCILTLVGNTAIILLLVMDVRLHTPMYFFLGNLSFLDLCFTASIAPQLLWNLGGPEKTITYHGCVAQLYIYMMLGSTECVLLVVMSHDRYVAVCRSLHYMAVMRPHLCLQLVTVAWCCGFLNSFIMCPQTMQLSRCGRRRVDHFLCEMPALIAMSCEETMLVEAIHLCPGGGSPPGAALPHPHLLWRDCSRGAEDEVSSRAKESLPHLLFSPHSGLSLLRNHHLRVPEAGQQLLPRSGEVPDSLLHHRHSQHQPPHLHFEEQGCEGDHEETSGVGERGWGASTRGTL
Outline: as §1

[3] = target: T3, OR2Y1 (Homo sapiens) (UniProt Q8NGV0)
T3 sequence (whole entry): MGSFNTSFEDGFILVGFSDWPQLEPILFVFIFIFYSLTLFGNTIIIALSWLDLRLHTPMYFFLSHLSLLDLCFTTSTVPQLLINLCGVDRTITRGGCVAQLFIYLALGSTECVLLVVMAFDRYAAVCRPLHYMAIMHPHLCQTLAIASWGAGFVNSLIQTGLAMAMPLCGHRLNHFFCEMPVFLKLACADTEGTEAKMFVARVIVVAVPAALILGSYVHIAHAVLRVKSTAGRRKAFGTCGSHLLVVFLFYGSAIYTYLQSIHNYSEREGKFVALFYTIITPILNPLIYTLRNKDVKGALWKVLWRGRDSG
Outline: as §1

[4] = target: T4, OR2Z1 (Homo sapiens) (UniProt Q8NG97)
T4 sequence (whole entry): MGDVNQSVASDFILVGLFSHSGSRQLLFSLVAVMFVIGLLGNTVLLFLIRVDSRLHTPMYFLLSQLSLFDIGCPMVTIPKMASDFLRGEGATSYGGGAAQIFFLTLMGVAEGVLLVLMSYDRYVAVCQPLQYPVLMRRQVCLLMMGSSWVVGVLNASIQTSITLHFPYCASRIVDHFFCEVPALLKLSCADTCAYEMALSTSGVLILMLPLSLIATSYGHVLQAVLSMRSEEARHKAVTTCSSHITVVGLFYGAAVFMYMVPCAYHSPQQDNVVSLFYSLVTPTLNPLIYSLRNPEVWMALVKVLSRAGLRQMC
Outline: as §1

[5] = target: T5, OR3A1 (Homo sapiens) (UniProt P47881)
T5 sequence (whole entry): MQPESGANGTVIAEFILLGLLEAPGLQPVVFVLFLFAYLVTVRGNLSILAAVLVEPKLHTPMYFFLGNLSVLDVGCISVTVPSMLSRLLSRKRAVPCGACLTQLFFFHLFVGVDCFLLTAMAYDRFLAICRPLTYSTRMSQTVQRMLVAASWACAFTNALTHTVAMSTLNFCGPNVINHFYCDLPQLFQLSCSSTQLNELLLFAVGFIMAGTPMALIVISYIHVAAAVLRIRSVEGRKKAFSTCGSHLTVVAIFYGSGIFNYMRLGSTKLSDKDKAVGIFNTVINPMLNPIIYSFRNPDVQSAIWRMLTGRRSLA
Outline: as §1

[6] = target: T6, OR3A2 (Homo sapiens) (UniProt P47893)
T6 sequence (whole entry): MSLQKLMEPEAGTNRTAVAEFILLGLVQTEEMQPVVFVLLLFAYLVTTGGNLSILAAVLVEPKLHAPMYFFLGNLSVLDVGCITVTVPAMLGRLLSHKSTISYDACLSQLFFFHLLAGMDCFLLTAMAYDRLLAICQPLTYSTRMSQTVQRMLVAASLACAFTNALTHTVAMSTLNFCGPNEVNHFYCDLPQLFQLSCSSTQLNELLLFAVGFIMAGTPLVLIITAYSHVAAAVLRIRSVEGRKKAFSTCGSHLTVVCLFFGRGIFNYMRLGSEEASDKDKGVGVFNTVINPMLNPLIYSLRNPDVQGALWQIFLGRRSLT
Outline: as §1

[7] = target: T7, OR3A3 (Homo sapiens) (UniProt P47888)
T7 sequence (whole entry): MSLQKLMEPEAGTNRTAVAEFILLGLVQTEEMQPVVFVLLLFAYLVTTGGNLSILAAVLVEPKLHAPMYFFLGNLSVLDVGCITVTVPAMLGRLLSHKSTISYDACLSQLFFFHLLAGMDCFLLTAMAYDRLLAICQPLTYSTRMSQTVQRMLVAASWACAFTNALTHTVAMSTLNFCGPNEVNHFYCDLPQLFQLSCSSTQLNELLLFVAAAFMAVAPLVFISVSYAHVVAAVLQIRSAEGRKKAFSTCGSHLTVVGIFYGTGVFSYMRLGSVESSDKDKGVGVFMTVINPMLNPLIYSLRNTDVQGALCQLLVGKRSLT
Outline: as §1

[8] = system: T8, OR2Y1
T8 sequence (whole entry): T3 sequence (whole entry) with V200L
Outline: as §1

[9] = system: T9, OR3A1
T9 sequence (whole entry): T5 sequence (whole entry) with R125Q
Outline: as §1

[10] = system: T10, OR3A2 R317K
T10 sequence (whole entry): T6 sequence (whole entry) with R317K
Outline: as §1

CCCCCC(=O)C(C)C(C)=O (stereo not drawn)
odorant receptor agonist call [1]: inactive | odorant receptor agonist call [2]: inactive | odorant receptor agonist call [3]: inactive | odorant receptor agonist call [4]: inactive | odorant receptor agonist call [5]: inactive | odorant receptor agonist call [6]: inactive | odorant receptor agonist call [7]: inactive

CCC(S)C(C)CO (stereo not drawn)
odorant receptor agonist call [1]: inactive | odorant receptor agonist call [2]: inactive | odorant receptor agonist call [3]: inactive | odorant receptor agonist call [4]: inactive | odorant receptor agonist call [5]: inactive | odorant receptor agonist call [6]: inactive | odorant receptor agonist call [7]: inactive

CCCCCC1=C(C)CCC1=O
odorant receptor agonist call [5]: active

CC(C=O)Cc1ccccc1 (stereo not drawn)
odorant receptor agonist call [5]: active

OCCc1ccccc1
odorant receptor agonist call [5]: inactive

CC1=C(O)C(=O)C(C)O1 (stereo not drawn)
odorant receptor agonist call [1]: inactive | odorant receptor agonist call [2]: inactive | odorant receptor agonist call [3]: inactive | odorant receptor agonist call [8]: inactive | odorant receptor agonist call [4]: inactive | odorant receptor agonist call [5]: inactive | odorant receptor agonist call [9]: inactive | odorant receptor agonist call [6]: inactive | odorant receptor agonist call [10]: inactive | odorant receptor agonist call [7]: inactive

Cc1ccc(CC(C)C=O)cc1 (stereo not drawn)
odorant receptor agonist call [5]: active

CCCCCCCC(=O)OCCCCCC
odorant receptor agonist call [5]: inactive

OCC=Cc1ccccc1
odorant receptor agonist call [5]: inactive

CC(C=O)Cc1ccc(C(C)(C)C)cc1 (stereo not drawn)
odorant receptor agonist call [1]: inactive | odorant receptor agonist call [5]: active

CC1=C(O)C(=O)OC1C (stereo not drawn)
odorant receptor agonist call [1]: inactive | odorant receptor agonist call [2]: inactive | odorant receptor agonist call [3]: inactive | odorant receptor agonist call [8]: inactive | odorant receptor agonist call [4]: inactive | odorant receptor agonist call [5]: inactive | odorant receptor agonist call [9]: inactive | odorant receptor agonist call [6]: inactive | odorant receptor agonist call [10]: inactive | odorant receptor agonist call [7]: inactive

CC(C=O)=Cc1ccccc1
odorant receptor agonist call [5]: inactive

CCCCC(S)C(C)CO (stereo not drawn)
odorant receptor agonist call [1]: inactive | odorant receptor agonist call [2]: inactive | odorant receptor agonist call [3]: inactive | odorant receptor agonist call [4]: inactive | odorant receptor agonist call [5]: inactive | odorant receptor agonist call [6]: inactive | odorant receptor agonist call [7]: inactive

O=CCCc1ccccc1
odorant receptor agonist call [5]: inactive

Cc1cnc(C)c(C)n1
odorant receptor agonist call [1]: inactive | odorant receptor agonist call [2]: inactive | odorant receptor agonist call [3]: inactive | odorant receptor agonist call [8]: inactive | odorant receptor agonist call [4]: inactive | odorant receptor agonist call [5]: inactive | odorant receptor agonist call [9]: inactive | odorant receptor agonist call [6]: inactive | odorant receptor agonist call [10]: inactive | odorant receptor agonist call [7]: inactive

CCC1OC(=O)C(O)=C1C (stereo not drawn)
odorant receptor agonist call [1]: inactive | odorant receptor agonist call [2]: inactive | odorant receptor agonist call [3]: inactive | odorant receptor agonist call [8]: inactive | odorant receptor agonist call [4]: inactive | odorant receptor agonist call [5]: inactive | odorant receptor agonist call [9]: inactive | odorant receptor agonist call [6]: inactive | odorant receptor agonist call [10]: inactive | odorant receptor agonist call [7]: inactive

CC(CC=O)CCc1ccccc1 (stereo not drawn)
odorant receptor agonist call [5]: active

COc1ccc(COC=O)cc1
odorant receptor agonist call [5]: inactive

Source: the M2OR odorant receptor database
